In experiment [1] the test system is Candida albicans. The experiment can be described thus: Antifungal activity against Candida albicans assessed as inhibition zone diameter […] by agar dilution method. Type of experiment: functional. The method in brief:
(§1)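 Compounds in DMSO placed in punched wells on Sabouraud agar (peptone, glucose, agar, pH 5.7) lawned with saline spore suspension. Plates pre-dried 1 h at 37 °C. Controls in triplicate, incubation at 37 °C for 3-4 days, then inhibition zone diameter read in mm. Amphotericin B reference.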
For orientation: Agar dilution tests growth on a series of plates holding different concentrations.

In the next experiment the test system is Escherichia coli. Nature of the experiment: Antibacterial activity against Escherichia coli ATCC 25922 after 24 hrs by broth dilution technique. Type of experiment: functional. The note with it: ATCC 25922, 24 h. The method in brief: (§2)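 MIC by broth dilution in nutrient broth with logarithmic serial twofold dilutions of compound. Inoculum approx. 5×10^5 c.f.u actively dividing bacteria. Incubated 24 h at 37 °C, growth monitored visually and spectrophotometrically. MIC taken as the lowest concentration (highest dilution) arresting growth. Ciprofloxacin reference.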
For orientation: Dilution methods test growth across graded concentrations, often in twofold steps.

Experiment [2] relates to Staphylococcus aureus. The experiment can be described thus: Antibacterial activity against Staphylococcus aureus ATCC 25923 assessed as inhibition zone diameter after 24 hrs […]. Type of experiment: functional. The method in brief: (§3)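 Disc diffusion on nutrient agar. Inoculum 1-2 × 10^7 c.f.u/ml (0.5 McFarland) spread over the plate surface. Sterile 6.25 mm filter-paper discs soaked in a known concentration of compound. Solvent and growth controls included. Plates incubated inverted 24 h at 37 °C, then inhibition zone diameter measured in mm. Ciprofloxacin reference.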

The test system of experiment [3] is Aspergillus fumigatus. Nature of the experiment: Antifungal activity against Aspergillus fumigatus assessed as inhibition zone diameter […] by agar dilution method. Type of experiment: functional. An outline of the steps: as §1
For experiment [4], the system named is Streptococcus pyogenes. The experiment can be described thus: Antibacterial activity against Streptococcus pyogenes after 24 hrs by broth dilution technique. Type of experiment: functional. The method in brief: as §2
Experiment [5] relates to Pseudomonas aeruginosa. The experiment can be described thus: Antibacterial activity against Pseudomonas aeruginosa ATCC 27853 assessed as inhibition zone diameter after 24 hrs […]. Type of experiment: functional. The method in brief: as §3
The subject of experiment [6] is Streptococcus pyogenes. The experiment can be described thus: Antibacterial activity against Streptococcus pyogenes assessed as inhibition zone diameter after 24 hrs by disc diffusion method. For orientation: Agar diffusion results depend on both activity and mobility in agar.
Experiment [7] has as its system Klebsiella pneumoniae. Nature of the experiment: Antibacterial activity against Klebsiella pneumoniae after 24 hrs by broth dilution technique. Type of experiment: functional. An outline of the steps:
as §2

Experiment [8] has as its system Aspergillus fumigatus. The experiment can be described thus: Antifungal activity against Aspergillus fumigatus after 48 hrs […]. Type of experiment: functional.
For experiment [9], the system named is Talaromyces marneffei. The experiment can be described thus: Antifungal activity against Penicillium marneffei assessed as inhibition zone diameter […] by agar dilution method. Type of experiment: functional. An outline of the steps: as §1
Experiment [10] concerns Pseudomonas aeruginosa. Nature of the experiment: Antibacterial activity against Pseudomonas aeruginosa ATCC 27853 after 24 hrs by broth dilution technique. Type of experiment: functional. The note with it: ATCC 27853, 24 h. The method in brief:
as §2

Experiment [11] has as its system Aspergillus flavus. The experiment can be described thus: Antifungal activity against Aspergillus flavus after 48 hrs […]. Type of experiment: functional.
The subject of experiment [12] is Klebsiella pneumoniae. Nature of the experiment: Antibacterial activity against Klebsiella pneumoniae assessed as inhibition zone diameter after 24 hrs […]. Type of experiment: functional. An outline of the steps:
as §3

Experiment [13] relates to Aspergillus flavus. The experiment can be described thus: Antifungal activity against Aspergillus flavus assessed as inhibition zone diameter […] by agar dilution method. Type of experiment: functional. An outline of the steps:
as §1

In experiment [14] the test system is Candida albicans. Nature of the experiment: Antifungal activity against Candida albicans after 48 hrs […]. Type of experiment: functional.
Experiment [15] concerns Talaromyces marneffei. Nature of the experiment: Antifungal activity against Penicillium marneffei after 48 hrs […]. Type of experiment: functional.
In experiment [16] the test system is Trichophyton mentagrophytes. Nature of the experiment: Antifungal activity against Trichophyton mentagrophytes assessed as inhibition zone diameter […] by agar dilution method. Type of experiment: functional. The method in brief:
as §1

Experiment [17] has as its system Staphylococcus aureus. Nature of the experiment: Antibacterial activity against Staphylococcus aureus ATCC 25923 after 24 hrs by broth dilution technique. The settings on record: ATCC 25923, 24 h. Type of experiment: functional. An outline of the steps:
as §2

The subject of experiment [18] is Trichophyton mentagrophytes. Nature of the experiment: Antifungal activity against Trichophyton mentagrophytes after 48 hrs […]. Type of experiment: functional.

In brackets after ≈: the same amount, converted by molar mass.

The MIC is the smallest concentration in the dilution series that meets the test's criterion for growth inhibition. Read a high MIC as a less susceptible organism. As to `Nn1c(SCC(=O)Nc2ccccc2C(F)(F)F)nnc1-c1cc(F)c(Cl)cc1Cl`, the “inhibition zone (IZ)” value came out at 19 mm in the experiment with Candida albicans [1]; 25 mm in the experiment on Staphylococcus aureus [2]; 19 mm in the experiment with Aspergillus fumigatus [3]; 29 mm in the experiment with Pseudomonas aeruginosa [5]; 22 mm in the experiment with Streptococcus pyogenes [6]; 22 mm in the experiment with Talaromyces marneffei [9]. In addition, the “inhibition zone (IZ)” value is listed as 20 mm in the experiment on Klebsiella pneumoniae [12], 21 mm with Aspergillus flavus [13] and 18 mm in experiment [16]. The MIC in the experiment on Escherichia coli, against Streptococcus pyogenes [4], against Klebsiella pneumoniae [7], with Aspergillus fumigatus [8], against Pseudomonas aeruginosa [10] and against Aspergillus flavus [11] was 6.25 mg/L (≈ 13 µM) throughout. For the same compound, the MIC (against Candida albicans [14]; against Talaromyces marneffei [15]; against Staphylococcus aureus [17]; in experiment [18]) was 6.25 mg/L (≈ 13 µM) in each case.
For the compound `Nn1c(SCC(=O)Nc2cc(Cl)c(Cl)cc2Cl)nnc1-c1cc(F)c(Cl)cc1Cl`, the “inhibition zone (IZ)” value in the experiment on Candida albicans [1] was 20 mm; with Staphylococcus aureus [2], 22 mm; with Aspergillus fumigatus [3], 21 mm; with Pseudomonas aeruginosa [5], 30 mm; in the experiment with Streptococcus pyogenes [6], 25 mm; with Talaromyces marneffei [9], 23 mm. In addition, the “inhibition zone (IZ)” value in the experiment on Klebsiella pneumoniae [12] is reported as 21 mm; in the experiment with Aspergillus flavus [13] it was 25 mm; in experiment [16], 19 mm. Also, the MIC against Escherichia coli, in the experiment on Streptococcus pyogenes [4], against Klebsiella pneumoniae [7], in the experiment on Aspergillus fumigatus [8], against Pseudomonas aeruginosa [10] and in the experiment with Aspergillus flavus [11] was 6.25 mg/L (≈ 12.1 µM) each time. Besides, the MIC (in the experiment with Candida albicans [14]; in the experiment with Talaromyces marneffei [15]; against Staphylococcus aureus [17]; in experiment [18]) was 6.25 mg/L (≈ 12.1 µM) in each case.
`Cc1ccc(NC(=O)CSc2nnc(-c3cc(F)c(Cl)cc3Cl)n2N)c(C)c1`: the “inhibition zone (IZ)” value in the experiment on Candida albicans [1] was found to be 14 mm; in the experiment with Staphylococcus aureus [2] it was 17 mm; in the experiment with Aspergillus fumigatus [3], 8 mm; in the experiment with Pseudomonas aeruginosa [5] it was 30 mm; in the experiment with Streptococcus pyogenes [6], 18 mm; in the experiment on Talaromyces marneffei [9] it was 9 mm. The “inhibition zone (IZ)” value turned out to be 10 mm in the experiment on Klebsiella pneumoniae [12], 10 mm in the experiment with Aspergillus flavus [13] and 12 mm in experiment [16]. Also, the MIC in the experiment with Escherichia coli was 6.25 mg/L (≈ 14.2 µM); against Streptococcus pyogenes [4], 6.25 mg/L (≈ 14.2 µM); in the experiment with Klebsiella pneumoniae [7], 25 mg/L (≈ 56.8 µM); against Aspergillus fumigatus [8], 25 mg/L (≈ 56.8 µM); against Pseudomonas aeruginosa [10], 6.25 mg/L (≈ 14.2 µM); against Aspergillus flavus [11], 25 mg/L (≈ 56.8 µM). Also, the MIC in the experiment with Candida albicans [14] worked out at 12.5 mg/L (≈ 28.4 µM); with Talaromyces marneffei [15], 25 mg/L (≈ 56.8 µM); in the experiment with Staphylococcus aureus [17], 6.25 mg/L (≈ 14.2 µM); in experiment [18] it was 6.25 mg/L (≈ 14.2 µM).
As to `Cc1cccc(NC(=O)CSc2nnc(-c3cc(F)c(Cl)cc3Cl)n2N)c1C`, the “inhibition zone (IZ)” value is reported as 18 mm in the experiment on Candida albicans [1]; 20 mm in the experiment with Staphylococcus aureus [2]; 20 mm in the experiment with Aspergillus fumigatus [3]; 20 mm in the experiment on Pseudomonas aeruginosa [5]; 24 mm in the experiment with Streptococcus pyogenes [6]; 15 mm with Talaromyces marneffei [9]. The “inhibition zone (IZ)” value in the experiment on Klebsiella pneumoniae [12] turned out to be 17 mm; with Aspergillus flavus [13] it was 15 mm; in [16] it was 16 mm. The MIC came out at 12.5 mg/L (≈ 28.4 µM) against Escherichia coli; 6.25 mg/L (≈ 14.2 µM) in the experiment on Streptococcus pyogenes [4]; 12.5 mg/L (≈ 28.4 µM) in the experiment on Klebsiella pneumoniae [7]; 6.25 mg/L (≈ 14.2 µM) in the experiment with Aspergillus fumigatus [8]; 12.5 mg/L (≈ 28.4 µM) in the experiment on Pseudomonas aeruginosa [10]; 12.5 mg/L (≈ 28.4 µM) with Aspergillus flavus [11]. Further, the MIC is 6.25 mg/L (≈ 14.2 µM) against Candida albicans [14], 12.5 mg/L (≈ 28.4 µM) against Talaromyces marneffei [15], 6.25 mg/L (≈ 14.2 µM) against Staphylococcus aureus [17] and 6.25 mg/L (≈ 14.2 µM) in experiment [18].
With `Fc1cc(-c2nnc3n2N=C(Nc2cc(Cl)c(Cl)cc2Cl)CS3)c(Cl)cc1Cl`, the “inhibition zone (IZ)” value amounted to 20 mm with Candida albicans [1]; 24 mm in the experiment with Staphylococcus aureus [2]; 19 mm in the experiment with Aspergillus fumigatus [3]; 32 mm in the experiment with Pseudomonas aeruginosa [5]; 23 mm in the experiment on Streptococcus pyogenes [6]; 24 mm in the experiment on Talaromyces marneffei [9]. Also, the “inhibition zone (IZ)” value in the experiment on Klebsiella pneumoniae [12] was determined as 20 mm; with Aspergillus flavus [13], 23 mm; in experiment [16], 18 mm. For the same compound, the MIC in the experiment with Escherichia coli, in the experiment with Streptococcus pyogenes [4], against Klebsiella pneumoniae [7], against Aspergillus fumigatus [8], in the experiment on Pseudomonas aeruginosa [10] and with Aspergillus flavus [11] was 6.25 mg/L (≈ 12.6 µM) in each case. For the same compound, the MIC (against Candida albicans [14]; against Talaromyces marneffei [15]; with Staphylococcus aureus [17]; in experiment [18]) was 6.25 mg/L (≈ 12.6 µM) each time.

For the origin of these results see ChEMBL document CHEMBL1149770, “Synthesis and antimicrobial studies of novel dichlorofluorophenyl containing aminotriazolothiadiazines” (2008).
